# Test results: ChEMBL document CHEMBL3813699, “Structure-Activity Relationships of a Diverse Class of Halogenated Phenazines That Targets Persistent, Antibiotic-Tolerant Bacterial Biofilms and Mycobacterium tuberculosis” (J Med Chem, 2016)
# The source made the active and inactive calls. No cut-off for these calls is given here.
# Key:
# Staphylococcus aureus [1] = experiment: Antibiofilm activity against methicillin-resistant Staphylococcus aureus isolate 2 assessed as biofilm eradication incubated for 24 hrs by CBD assay; format: functional; conditions: for MBC: Staphylococcus aureus, isolate 2, 24 h
# Method in brief: (§1)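 Calgary Biofilm Device: pegs inoculated with mid-log culture diluted 1,000-fold in TSB + 0.5% glucose, 24 h 37 °C; washed pegs challenged with 2-fold dilutions 24 h 37 °C; pegs moved to fresh TSBG 24 h; MBEC = lowest concentration leaving no turbidity; 2–6 independent experiments.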
# Staphylococcus aureus [2] = experiment: Ratio of MBEC to MBC for methicillin-resistant Staphylococcus aureus clinical isolate 2 biofilm eradication; format: functional
# Method in brief: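 From the same CBD challenge plate, MBC taken by subculturing 20 µL into 180 µL TSBG overnight at 37 °C (no turbidity); MBEC from recovered pegs in fresh TSBG 24 h; ratio MBEC:MBC against MRSA-2.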
# Staphylococcus aureus [3] = experiment: Antibacterial activity against Staphylococcus aureus ATCC 25923 incubated for 16 to 20 hrs by broth microdilution method; format: functional
# [4] = test system: Staphylococcus epidermidis; experiment: Antibacterial activity against Staphylococcus epidermidis ATCC 12228 incubated for 16 to 20 hrs by broth microdilution method; format: functional
# [5] = test system: Staphylococcus epidermidis; experiment: Antibacterial activity against methicillin-resistant Staphylococcus epidermidis ATCC 35984 assessed as biofilm eradication incubated for 24 hrs by CBD assay; format: functional; conditions: for MBC: Staphylococcus epidermidis, ATCC 35984, 24 h; method in brief: as §1
# Staphylococcus aureus [6] = experiment: Antibacterial activity against methicillin-resistant Staphylococcus aureus clinical isolate 2 incubated for 16 to 18 hrs by broth microdilution method; format: functional
# [7] = test system: Staphylococcus epidermidis; experiment: Antibacterial activity against Staphylococcus epidermidis ATCC 12228 incubated for 16 to 18 hrs by broth microdilution method; format: functional
# Staphylococcus aureus [8] = experiment: Antibacterial activity against methicillin-resistant Staphylococcus aureus BAA-44 incubated for 16 to 18 hrs by broth microdilution method; format: functional
# [9] = test system: Staphylococcus epidermidis; experiment: Antibacterial activity against methicillin-resistant Staphylococcus epidermidis ATCC 35984 incubated for 16 to 18 hrs by broth microdilution method; format: functional
# Enterococcus faecium [10] = experiment: Antibacterial activity against vancomycin-resistant Enterococcus faecium ATCC 700221 incubated for 16 to 18 hrs by broth microdilution method; format: functional
# HeLa = experiment: Cytotoxicity against human HeLa cells after 24 hrs by LDH release assay; format: cell-based
# Method in brief: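 HeLa in DMEM + 10% FBS, 37 °C 5% CO2, at 70–80% confluence treated with 25, 50, 100 µM for 24 h; DMSO vehicle; Triton X-100 2% v/v max-LDH control, medium-only negative; supernatant with LDH reaction mix 30 min room temperature, stopped, absorbance 490 nm.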
# [11] = Induction of hemolysis in human RBC at 200 uM incubated for 1 hr; format: cell-based, Erythrocyte; conditions: red blood cells, read-out: Activity
# Method in brief: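 Human RBCs (EDTA), washed three times in Tris-buffered saline pH 7.2; 2% hRBC with compound at final 200 µM, 1 h 37 °C; supernatant OD405; % hemolysis relative to DMSO (0%) and Triton X (100%).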
# Staphylococcus aureus [12] = experiment: Antibacterial activity against methicillin-resistant Staphylococcus aureus clinical isolate 2 incubated for 16 hrs by broth microdilution method in presence of tiron; format: functional; conditions: isolate 2, 16 h
# Staphylococcus aureus [13] = experiment: Antibacterial activity against methicillin-resistant Staphylococcus aureus clinical isolate 2 incubated for 16 hrs by broth microdilution method in presence of Cu2+; format: functional; conditions: isolate 2, 16 h
# Staphylococcus aureus [14] = experiment: Antibacterial activity against methicillin-resistant Staphylococcus aureus clinical isolate 2 incubated for 16 hrs by broth microdilution method; format: functional; conditions: isolate 2, 16 h
# Staphylococcus aureus [15] = experiment: Antibiofilm activity against methicillin-resistant Staphylococcus aureus BAA-1707 assessed as biofilm eradication incubated for 24 hrs by CBD assay; format: functional; conditions: for MBC: Staphylococcus aureus, BAA-1707, 24 h; method in brief: as §1
# Staphylococcus aureus [16] = experiment: Antibacterial activity against methicillin-resistant Staphylococcus aureus BAA-1707 incubated for 16 to 18 hrs by broth microdilution method; format: functional
# [17] = test system: Mycobacterium tuberculosis; experiment: Antibacterial activity against Mycobacterium tuberculosis H37Ra ATCC 25177 after 7 days by two-fold serial dilution method; format: functional; conditions: H37Ra ATCC 25177, 168 h
# Staphylococcus aureus [18] = experiment: Antibiofilm activity against methicillin-resistant Staphylococcus aureus BAA-44 assessed as biofilm eradication incubated for 24 hrs by CBD assay; format: functional; conditions: for MBC: Staphylococcus aureus, BAA-44, 24 h; method in brief: as §1
# Enterococcus faecium [19] = experiment: Antibiofilm activity against […]-resistant Enterococcus faecium ATCC 700221 assessed as biofilm eradication incubated for 24 hrs by CBD assay; format: functional; conditions: for MBC: Enterococcus faecium, ATCC 700221, 24 h; method in brief: as §1
# Staphylococcus aureus [20] = experiment: Antibacterial activity against methicillin-resistant Staphylococcus aureus clinical isolate 2 incubated for 16 hrs by broth microdilution method in presence of Fe2+; format: functional; conditions: isolate 2, 16 h
# [21] = Aqueous solubility of compound in media after 16 hrs; format: physicochemical
# [22] = Metal chelating activity assessed as soluble Fe2+-compound complex formation by UV-vis spectroscopic analysis; format: physicochemical
# Method in brief: (§2)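 UV-vis monitoring after adding 0.5 equivalents CuSO4 or ammonium iron(II) sulfate to stirred 10 mM ligand in DMSO; Cu stoichiometry from free ligand remaining after 2 h room-temperature stirring with varying CuSO4 in methanol, filtered, redissolved in DMSO, A440 against calibration curve.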
# [23] = Metal chelating activity assessed as soluble Cu2+-compound complex formation by UV-vis spectroscopic analysis; format: physicochemical; method in brief: as §2
# Staphylococcus aureus [24] = experiment: Antibacterial activity against methicillin-resistant Staphylococcus aureus clinical isolate 2 incubated for 16 hrs by broth microdilution method in presence of thiourea; format: functional, organism-based
# Staphylococcus aureus [25] = experiment: Antibacterial activity against methicillin-resistant Staphylococcus aureus clinical isolate 2 incubated for 16 hrs by broth microdilution method in presence of MnTBAP; format: functional, organism-based
# Staphylococcus aureus [26] = experiment: Antibacterial activity against methicillin-resistant Staphylococcus aureus clinical isolate 2 incubated for 16 hrs by broth microdilution method in presence of ascorbic acid; format: functional, organism-based
# [27] = Metal chelating activity assessed as insoluble Cu2+-compound complex formation by UV-vis spectroscopic analysis; format: physicochemical; method in brief: as §2
Structure (SMILES),MBEC (Staphylococcus aureus [1]) [µM],MBC (Staphylococcus aureus [1]) [µM],MBEC [5] [µM],MBC [5] [µM],MIC (Staphylococcus aureus [6]) [µM],MIC [7] [µM],MIC [9] [µM],MIC (Enterococcus faecium [10]) [µM],IC50 (HeLa) [µM],"hemolysis at 1 h, 200 µM [11] [%]",MIC [17] [µM],also measured
C[C@H]1c2cccc(O)c2C(=O)C2=C(O)[C@]3(O)C(=O)C(C(N)=O)=C(O)[C@@H](N(C)C)[C@@H]3[C@@H](O)[C@@H]21.O [DOXYCYCLINE],46.9,2,,,,,,,,,,Ratio (Staphylococcus aureus [2]): >23
Oc1c(Br)ccc2nc3ccccc3nc12,,,,,,,,,,,,MIC (Staphylococcus aureus [3]): 6.25 µM; MIC [4]: 1.7 µg/mL
Oc1c(Cl)cc(Br)c2nc3cc(Br)c(Br)cc3nc12,25,25,3.13,1.56,12.5,0.08,0.3,0.39,> 100,2.1,,MIC (Staphylococcus aureus [8]): 25 µM; MIC (Staphylococcus aureus [12]): 0.2 µM; MIC (Staphylococcus aureus [13]): > 100 µM; MIC (Staphylococcus aureus [14]): 3.13 µM
Oc1ccc(I)c2nc3cc(Cl)c(Cl)cc3nc12,37.5,25,75,9.38,0.39,,0.78,3.13,> 100,1.4,3.13,MBEC (Staphylococcus aureus [15]): >200 µM; MBC (Staphylococcus aureus [15]): 75 µM; MIC (Staphylococcus aureus [16]): 0.15 µM; MBEC (Staphylococcus aureus [18]): >200 µM; MBC (Staphylococcus aureus [18]): 75 µM; MBC (Enterococcus faecium [19]): 3.13 µM; MIC (Staphylococcus aureus [12]): 0.2 µM; MIC (Staphylococcus aureus [20]): 3.13 µM; solubility at 16 h [21]: 200 µM
CO[C@H]1/C=C/O[C@@]2(C)Oc3c(C)c(O)c4c(O)c(c(/C=N/N5CCN(C)CC5)c(O)c4c3C2=O)NC(=O)/C(C)=C\C=C\[C@H](C)[C@H](O)[C@@H](C)[C@@H](O)[C@@H](C)[C@H](OC(C)=O)[C@@H]1C [RIFAMPIN],46.9,2,15.6,3,0.1,0.1,0.1,,,,,Ratio (Staphylococcus aureus [2]): >23
Cc1ccc2c(Br)cc(Br)c(O)c2n1 [BROQUINALDOL],188,23.5,93.8,9.38,,0.78,0.3,2.35,> 100,,25,MIC (Staphylococcus aureus [8]): 0.78 µM; MIC (Staphylococcus aureus [16]): 0.78 µM; MBEC (Enterococcus faecium [19]): 1.5 µM; MBC (Enterococcus faecium [19]): 2 µM; Activity [22]: Active; Activity [23]: Active
Oc1c(Br)cc(Br)c2nc3ccccc3nc12,93.8,15.6,250,23.5,,,,6.25,> 100,≤ 1,25,MBEC (Staphylococcus aureus [15]): 375 µM; MBC (Staphylococcus aureus [15]): 62.5 µM; MIC (Staphylococcus aureus [3]): 0.78 µM; MIC [4]: 0.27 µg/mL; MBEC (Staphylococcus aureus [18]): 188 µM; MBC (Staphylococcus aureus [18]): 62.5 µM; MIC (Staphylococcus aureus [13]): 75 µM; MIC (Staphylococcus aureus [20]): 3.13 µM; Activity (Staphylococcus aureus [24]): Active; Activity (Staphylococcus aureus [25]): Active; Activity (Staphylococcus aureus [26]): Active; Activity [27]: Active; Activity [22]: Active
